Measurements from article PMC3142331 (Molecular cell, 2011).

Legend:
Mce F367N = test: fluorescence polarization binding; design: species or system mouse; settings: pH 7.0, 23°C; versus wild-type
Procedure, shortened: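 N-terminally fluorescein-labelled 11-aa CTD peptide (phosphorylated at central Ser2 and Ser5) was titrated with increasing concentrations of E. coli-expressed recombinant Mce protein, wild-type or mutant. Polarization was read at 23°C, pH 7.0, and Kd was derived from the binding curves. Three independent experiments were run in triplicate; error is one standard deviation.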

Mce-V372Y/C383Y = Mce-V372Y/C383Y (Mus musculus, UniProt O55236, C383Y/V372Y); test: fluorescence polarization binding; settings: pH 7.0, 23°C
Sequence of Mce-V372Y/C383Y (O55236 227-567 V372Y/C383Y): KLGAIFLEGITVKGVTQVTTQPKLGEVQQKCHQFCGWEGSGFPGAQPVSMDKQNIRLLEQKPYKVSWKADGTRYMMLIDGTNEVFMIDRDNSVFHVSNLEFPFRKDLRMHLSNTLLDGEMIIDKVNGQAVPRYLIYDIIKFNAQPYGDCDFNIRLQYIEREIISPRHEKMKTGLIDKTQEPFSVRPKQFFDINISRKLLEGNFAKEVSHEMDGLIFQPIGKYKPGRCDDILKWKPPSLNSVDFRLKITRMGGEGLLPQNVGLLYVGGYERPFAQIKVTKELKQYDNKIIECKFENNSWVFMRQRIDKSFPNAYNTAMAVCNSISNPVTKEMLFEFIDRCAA

SMILES: C[C@@H](O)[C@H](NC(=O)[C@@H]1CCCN1C(=O)[C@H](CO)NC(=O)c1ccc2c(c1)C(=O)OC21c2ccc(O)cc2Oc2cc(O)ccc21)C(=O)N[C@@H](COP(=O)(O)O)C(=O)N1CCC[C@H]1C(=O)N[C@@H](CO)C(=O)N[C@@H](Cc1ccc(O)cc1)C(=O)N[C@@H](COP(=O)(O)O)C(=O)N1CCC[C@H]1C(=O)N[C@H](C(=O)N[C@@H](CO)C(=O)O)[C@@H](C)O [Fluor-S2P3T4S5PP6S7Y1S2PP3T4S5]
- effect of mutation on binding (Mce F367N): No effect in binding was observed
- increase in Kd compared to wild-type Mce (Mce-V372Y/C383Y): 4 fold
